# Assay outcomes (PubChem BioAssay)
# A selection: hits, their analogues and other compounds. The true share with any hit is near 3.6%.
# GRIN3A LBD mod – binders of NR3A ligand-binding domain, primary screen, biophysical, differential scanning fluorimetry, uHTS; NR3A LBD differential scanning fluorimetry, Tm shift; 0% = protein alone, 100% = glycine-bound protein; Tm shift relative to glycine control, % at 25 µM; 340,000 compounds, 2.5% hits; AID 1259313, 2017;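 active = melting temperature shift of at least 10% of the positive control shift, at one fixed dose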
# HCV NS3 hel inh – inhibitors of HCV NS3 helicase, primary screen, biochemical, Cy5 molecular beacon fluorescence; Hepatitis C virus NS3 helicase; inhibition, % at 10.9 µM; 290,000 compounds, 0.56% hits; NS3 helicase DNA unwinding;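 active = inhibition above the mean of all tested compounds plus 3 SD, set per campaign, cut at about 35% in these data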;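 also: 0% = DMSO wells and 100% = thioflavine S control wells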
#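 Test system: hepatitis C virus NS3 helicase domain fragment enzyme. Also added: annealed dual-labelled DNA beacon duplex, ATP-started. Timing: 60 min unwinding reaction at 25 °C after ATP addition. Technique: Cy5 fluorescence. Measure: % inhibition of unwinding.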
# DNA FID counter – compounds displacing fluorescent DNA intercalator, primary screen, artefact control for HCV NS3 helicase inhibitor project, biochemical, FID fluorescence | DNA fluorescent intercalator displacement | inhibition, % at 7.9 µM | 290,000 compounds, 0.17% hits | AID 1845, 2009; in the data active = inhibition above about 37%;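 also: 0% = vehicle and 100% = reference compound; higher means more ethidium bromide displaced from hairpin DNA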
# EBNA-1 inhibitor – EBNA-1 DNA-binding inhibitors, primary screen, biochemical, fluorescence polarization. inhibition, % at 14.8 µM. 300,000 compounds, 0.34% hits. AID 1950, 2009; in the data active = inhibition above about 28%
# FGF22 binding – binders of human FGF22 protein, primary screen, FGF22 synaptogenesis inhibitor project, biophysical, thermal shift, single point | 340,000 compounds, 1.5% hits | activity (Tm shift, normalised), % at 9.99 µM | AID 651658, 2012 | Fibroblast growth factor 22 (Homo sapiens), Q9HCT0 | recombinant FGF22 thermal shift, SYPRO orange fluorescence; percent of sucrose octasulfate shift, DMSO zero;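 active = mean Tm shift, scaled 0 neutral to 100 positive control, at about 1.3% or above, every replicate too, limit read from the data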
# Target sequence (Q9HCT0 whole entry, looked up): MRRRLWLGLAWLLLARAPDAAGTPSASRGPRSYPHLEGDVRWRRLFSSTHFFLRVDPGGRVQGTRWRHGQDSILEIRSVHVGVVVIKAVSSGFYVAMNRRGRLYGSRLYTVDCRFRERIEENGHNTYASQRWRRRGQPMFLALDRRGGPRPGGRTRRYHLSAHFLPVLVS
# ZTA counter – blocks Epstein-Barr virus ZTA, an EBNA-1 counter-screen | P03206 | ZTA-DNA binding, fluorescence polarization | inhibition, % at 11 µM | 320,000 compounds, 0.15% hits | AID 2234; in the data active = inhibition above about 33%
# Target sequence (P03206 whole entry, looked up): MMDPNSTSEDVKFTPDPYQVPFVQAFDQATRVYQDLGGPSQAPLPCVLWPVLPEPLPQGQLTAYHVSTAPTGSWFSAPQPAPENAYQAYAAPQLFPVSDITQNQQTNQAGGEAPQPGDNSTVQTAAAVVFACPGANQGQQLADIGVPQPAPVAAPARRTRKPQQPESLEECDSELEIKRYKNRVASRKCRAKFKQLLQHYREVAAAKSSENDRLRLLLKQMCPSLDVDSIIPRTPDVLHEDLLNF
# Numbers without * were called inactive; nt = no result given.
SMILES,GRIN3A LBD mod,HCV NS3 hel inh,DNA FID counter,EBNA-1 inhibitor,FGF22 binding,ZTA counter
C[C@H](CO)N1C[C@H](C)[C@@H](CN(C)C(=O)Nc2cccc3ccccc23)Oc2ccc(NC(=O)Cc3ccccc3)cc2CC1=O,nt,nt,nt,nt,1.6*,nt
CN(C)CC(=O)Nc1ccc2c(c1)[C@@H]1C[C@H](CC(=O)N3CCc4ccccc4C3)O[C@@H](CO)[C@@H]1O2,nt,nt,nt,nt,0,nt
COCC(=O)N(C)C[C@@H]1Oc2ncc(C#Cc3cccnc3)cc2C(=O)N([C@H](C)CO)C[C@@H]1C,nt,nt,nt,nt,-1,nt
COCCCNC(=S)N1CCN(Cc2ccc3c(c2)OCO3)CC1,-1,1,0,0,44*,2
N#C[C@@H]1[C@H](c2ccc(C3=CCCCC3)cc2)[C@H](CO)N1C(=O)NC1CCCCC1,nt,nt,nt,nt,0,nt
CCC(c1nnnn1CCOC)N1CCN(Cc2ccccc2OC)CC1 (stereo unspecified),15*,0,8,0,nt,-1
Cc1ccc(NC(=O)CCNC(=O)c2ccco2)cc1,-3,1,0,12,nt,-17
C[C@@H]1CN([C@@H](C)CO)C(=O)c2cc(C3=CCCCC3)cnc2O[C@@H]1CN(C)C(=O)Cc1ccncc1,nt,nt,nt,nt,0,nt
CC(C)NC(=O)Nc1ccc2c(c1)C(=O)N([C@H](C)CO)C[C@@H](C)[C@@H](CN(C)C(=O)NC1CCCCC1)OCCCC[C@H](C)O2,nt,nt,nt,nt,0,nt
COc1ccc(S(=O)(=O)N(C)C[C@@H]2Oc3c(NS(=O)(=O)c4ccc(Cl)cc4)cccc3C(=O)N([C@H](C)CO)C[C@H]2C)cc1,nt,nt,nt,nt,0,nt
O=C(NCC1CCCO1)c1cccc(NS(=O)(=O)c2ccccc2)c1 (stereo unspecified),1,nt,nt,7,nt,-1
C[C@H](CO)N1C[C@H](C)[C@@H](CN(C)C(=O)Nc2cccc3ccccc23)Oc2ccc(NC(=O)C3CC3)cc2C1=O,nt,nt,nt,nt,0,nt
C=CCc1cccc(CNc2nc3ccccc3n2C(C)C)c1O,11*,-36,18,2,nt,8
COc1ccc(NC(=O)/C=C/c2cccc(Br)c2)cn1,33*,-8,-17,-5,0,-3
Cc1ccc(NC(=O)CN(C)C(=O)c2ccc(S(=O)(=O)N(C)c3ccccc3)cc2)cc1,1,-4,-13,12,43*,6
CCOc1ccc(S(=O)(=O)N2CCCCC2)c(C)c1C,0,-1,-24,nt,43*,nt
CCCNC(=O)C[C@H]1CC[C@@H]2[C@H](COC[C@@H](O)CN2C(=O)c2cccnc2)O1,nt,nt,nt,nt,0,nt
Cc1cc(-c2cc(C(=O)O)c3ccccc3n2)c(C)s1,1,4,2,-6,44*,8
O=C(C[C@H]1CC[C@H]2[C@@H](COC[C@H](O)CN2C(=O)c2ccncc2)O1)NC1CCC1,nt,nt,nt,nt,0,nt
CS(=O)(=O)Nc1ccc2c(c1)[C@@H]1C[C@@H](CC(=O)NCc3cc(F)ccc3F)O[C@H](CO)[C@@H]1O2,nt,nt,nt,nt,0,nt
Oc1c(C=Nc2ccc(Cl)cn2)sc2ccccc12,11*,8,-1,-1,0,-20
CNC[C@H]1Oc2ccc(NS(=O)(=O)c3ccc(F)cc3)cc2C(=O)N([C@@H](C)CO)C[C@H]1C,nt,nt,nt,nt,0,nt
Cc1cccnc1Nc1nc(-c2ccc(F)cc2)cs1,1,-12,-8,-7,0,10
COc1ccc(-c2csc(NC(=O)CS(=O)(=O)c3ccccc3)n2)cc1OC,nt,nt,nt,nt,0,nt
CC1CCCN(S(=O)(=O)c2ccc(NC(=O)Cn3nnc(-c4ccccc4F)n3)cc2)C1 (stereo unspecified),12*,-48,-2,6,0,6
O=C(CCc1ccccc1)Nc1cc(NC(=O)CCc2ccccc2)cc(C(=O)O)c1,17*,15,-39,-7,nt,-1
COc1cc(/C(C)=N/NC(=O)c2ccc(CSc3nncn3C)cc2)cc(OC)c1OC,1,-4,-6,1,43*,20
O=C(Nn1c(O)c(C=C2N=c3ccccc3=N2)sc1=S)c1ccccc1,23*,4,21,-2,nt,3
